Experimental data reported in ChEMBL document CHEMBL1155130, “Selective angiotensin II AT2 receptor agonists: Benzamide structure-activity relationships” (Bioorg Med Chem, 2008).
Active and inactive are the calls of the source. The rule behind the calls is not given here.

How the values were obtained:
[1] = target: T1, Type-1 angiotensin II receptor A (Rattus norvegicus, UniProt P25095); experiment: Displacement of [125]Ang2 from AT1 receptor in rat liver membrane; format: cell membranes
T1 sequence (P25095 whole entry): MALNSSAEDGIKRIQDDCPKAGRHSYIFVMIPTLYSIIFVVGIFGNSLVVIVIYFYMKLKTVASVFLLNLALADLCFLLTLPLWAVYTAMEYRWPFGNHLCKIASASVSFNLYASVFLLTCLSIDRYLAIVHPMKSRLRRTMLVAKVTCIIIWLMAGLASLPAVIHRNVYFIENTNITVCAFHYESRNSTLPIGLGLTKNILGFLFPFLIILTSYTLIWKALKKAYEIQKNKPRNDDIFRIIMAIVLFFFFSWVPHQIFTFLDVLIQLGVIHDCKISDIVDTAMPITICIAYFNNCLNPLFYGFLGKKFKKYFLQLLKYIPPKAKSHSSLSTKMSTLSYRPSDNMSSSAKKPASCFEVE
How it was run: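 Rat liver membranes (5 mg original tissue per tube) incubated with [125I]Ang II (80,000–85,000 cpm, 0.03 nM) and varying test concentrations in 50 mM Tris–HCl pH 7.4, 100 mM NaCl, 10 mM MgCl2, 1 mM EDTA, 0.025% bacitracin, 0.2% BSA; 25 °C, 2 h. GF/B filtration, gamma counting; one-site fit; triplicate.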

AT2 receptor = AT2 receptor (Sus scrofa, UniProt A0A4X1W622); experiment: Displacement of [125]Ang2 from AT2 receptor in pig uterus membrane; format: cell membranes
NG108-15 = experiment: Effect on cellular morphology of mouse rat hybrid NG108-15 cells assessed as induction of neurite outgrowth; format: functional, cell-based
How it was run: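 NG108-15 cells (passage 18–28) grown in DMEM/10% FBS/HAT/gentamycin, 37 °C, 7% CO2. Plated at 3.6 × 10^4 cells per 35 mm dish, dosed daily for 3 days starting 24 h after plating, ± AT2 antagonist PD 123,319 added 30 min before. Phase-contrast micrographs on day 4. Cells with a neurite longer than one cell body counted as % of total (≥290 cells). Three independent experiments, duplicates, mean ± SEM.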

| Structure (SMILES) | Ki [1] [nM] | Ki (AT2 receptor) [nM] | Activity (NG108-15) |
| --- | --- | --- | --- |
| CCCCOC(=O)NS(=O)(=O)c1ccc(CC(C)C)cc1-c1ccc(Cn2ccnc2)cc1 | > 10000 |  |  |
| CCCCOC(=O)NS(=O)(=O)c1ccc(-c2ccccc2)cc1-c1ccc(C(=O)N(CC)CC)cc1 | > 10000 | 52 | Active |
| CCCCOC(=O)NS(=O)(=O)c1cc(Cc2ccccc2)ccc1-c1ccc(C(=O)N(CC)CC)cc1 | > 10000 | 300 |  |
| CCCCOC(=O)NS(=O)(=O)c1sc(CC(C)C)cc1-c1ccc(Cn2c(CC)nc3c(C)cc(C)nc32)cc1 | 1.1 | 2 |  |
| CCCCOC(=O)NS(=O)(=O)c1ccccc1-c1ccc(C(=O)N(CC)CC)cc1 | > 10000 | 402 |  |
| CCCCOC(=O)NS(=O)(=O)c1sc(CC(C)C)cc1-c1ccc(C(=O)N2CCOCC2)cc1 | > 10000 | 348 |  |
| CCCCOC(=O)NS(=O)(=O)c1ccc(CC(C)C)cc1-c1ccc(Cn2c(CC)nc3c(C)cc(C)nc32)cc1 | 2.1 | 0.7 |  |
| CCCCOC(=O)NS(=O)(=O)c1cc(CC(C)C)ccc1-c1ccc(C(=O)N(CC)CC)cc1 | > 10000 | 122 |  |
| CCCCOC(=O)NS(=O)(=O)c1sc(CC(C)C)cc1-c1ccc(C(=O)NC2CCCCC2)cc1 | > 10000 | 6.4 |  |
| CCCCOC(=O)NS(=O)(=O)c1ccc(CC(C)C)cc1-c1ccc(C(=O)N(CC)CC)cc1 | > 10000 | 144 |  |
| CCCCOC(=O)NS(=O)(=O)c1ccc(Cc2ccccc2)cc1-c1ccc(C(=O)N(CC)CC)cc1 | > 10000 | 162 |  |
| CCCCOC(=O)NS(=O)(=O)c1sc(CC(C)C)cc1-c1ccc(C(=O)NCc2ccccc2)cc1 | > 10000 | 1 | Active |
| CCCCOC(=O)NS(=O)(=O)c1ccc(Oc2ccccc2)cc1-c1ccc(C(=O)N(CC)CC)cc1 | > 10000 | 91.7 |  |

Further lines, with some results ahead:

| Ki [1] [nM] | Ki (AT2 receptor) [nM] | Structure (SMILES) | Activity (NG108-15) |
| --- | --- | --- | --- |
| > 10000 | 7 | CCCCOC(=O)NS(=O)(=O)c1sc(CC(C)C)cc1-c1ccc(CC(=O)N(C)C)cc1 |  |
| > 10000 | 6.4 | CCCCOC(=O)NS(=O)(=O)c1sc(CC(C)C)cc1-c1ccc(C(=O)N2CCCC2)cc1 |  |
| > 10000 | 8.8 | CCCCOC(=O)NS(=O)(=O)c1sc(CC(C)C)cc1-c1ccc(CN(C)C(C)=O)cc1 |  |
| > 10000 | 31.5 | CCCCOC(=O)NS(=O)(=O)c1sc(CC(C)C)cc1-c1ccc(C(=O)N(C)Cc2ccccc2)cc1 |  |
| > 10000 | 10.9 | CCCCOC(=O)NS(=O)(=O)c1sc(CC(C)C)cc1-c1ccc(C(=O)Nc2nccs2)cc1 |  |
| > 10000 | 3 | CCCCOC(=O)NS(=O)(=O)c1sc(CC(C)C)cc1-c1ccc(C(=O)N(CC)CC)cc1 | Active |
| > 10000 | 2.6 | CCCCOC(=O)NS(=O)(=O)c1sc(CC(C)C)cc1-c1ccc(C(=O)NC(C)C)cc1 |  |
| > 10000 | 10.5 | CCCCOC(=O)NS(=O)(=O)c1sc(CC(C)C)cc1-c1ccc(C(=O)NC2CC2)cc1 |  |
| > 10000 | 36.9 | CCCCOC(=O)NS(=O)(=O)c1sc(CC(C)C)cc1-c1ccc(C(=O)N(C)C)cc1 |  |
| > 10000 | 3.2 | CCCCOC(=O)NS(=O)(=O)c1sc(CC(C)C)cc1-c1ccc(C(=O)N2CCCCC2)cc1 |  |
| > 10000 |  | CCCCOC(=O)NS(=O)(=O)c1sc(CC(C)C)cc1-c1ccc(Cn2ccnc2)cc1 [BULOXIBUTID] |  |
| > 10000 | 106 | CCCCOC(=O)NS(=O)(=O)c1sc(CC(C)C)cc1-c1ccc(C(N)=O)cc1 |  |
